Reference: ChEMBL document CHEMBL3870359, “Design and Synthesis of Novel Meta-Linked Phenylglycine Macrocyclic FVIIa Inhibitors” (ACS Med Chem Lett, 2017)

How the values were obtained:
[1] = molecular target: T1, Coagulation factor VII/tissue factor (Homo sapiens, UniProt P08709); experiment: Inhibition of recombinant human factor-7a/TF using S2288 as substrate measured after 60 mins at 37 degC; assay type: protein-complex assay
Outline: (§1)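 Ki determined against recombinant human TF/FVIIa enzyme, each value averaged from two experiments. The assay was first run at 25 °C and later moved to 37 °C to better approximate physiological conditions.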

[2] = Permeability of the compound at pH 7.4 by PAMPA; assay type: ADME; settings: read-out: permeability
[3] = Permeability of the compound at pH 5.5 by PAMPA; assay type: ADME; settings: read-out: permeability
[4] = Half life in human liver microsomes; assay type: ADME
[5] = Half life in rat liver microsomes; assay type: ADME
[6] = Anticoagulant activity in factor 7 deficient human plasma assessed as concentration required for prolongation of prothrombin time; assay type: functional
Outline: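 Clotting (prothrombin time) assay in FVII-deficient human plasma. Read-out is the compound concentration that prolongs clotting time 2-fold (EC2X, μM).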

Kallikrein-1 = Kallikrein-1 (Homo sapiens, UniProt P06870); experiment: Inhibition of tissue Kallikrein-1 (unknown origin)
Sequence of Kallikrein-1 (P06870 whole entry): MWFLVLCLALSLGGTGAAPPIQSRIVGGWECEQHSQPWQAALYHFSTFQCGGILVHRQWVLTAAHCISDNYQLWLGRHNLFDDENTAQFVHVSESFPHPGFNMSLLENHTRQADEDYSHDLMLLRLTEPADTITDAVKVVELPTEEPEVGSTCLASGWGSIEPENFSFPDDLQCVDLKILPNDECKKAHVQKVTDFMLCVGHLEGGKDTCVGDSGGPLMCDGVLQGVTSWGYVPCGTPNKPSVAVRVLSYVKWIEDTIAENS

[7] = molecular target: Vitamin K-dependent protein C (Homo sapiens, UniProt P04070); experiment: Inhibition of activated protein C (unknown origin)
Sequence of Vitamin K-dependent protein C (P04070 43-197 limits assumed): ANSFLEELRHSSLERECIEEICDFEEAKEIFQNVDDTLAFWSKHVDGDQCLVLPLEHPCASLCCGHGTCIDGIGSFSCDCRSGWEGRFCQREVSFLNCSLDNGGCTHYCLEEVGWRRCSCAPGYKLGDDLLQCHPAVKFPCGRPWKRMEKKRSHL
Sequence of Vitamin K-dependent protein C (P04070 212-461 limits assumed): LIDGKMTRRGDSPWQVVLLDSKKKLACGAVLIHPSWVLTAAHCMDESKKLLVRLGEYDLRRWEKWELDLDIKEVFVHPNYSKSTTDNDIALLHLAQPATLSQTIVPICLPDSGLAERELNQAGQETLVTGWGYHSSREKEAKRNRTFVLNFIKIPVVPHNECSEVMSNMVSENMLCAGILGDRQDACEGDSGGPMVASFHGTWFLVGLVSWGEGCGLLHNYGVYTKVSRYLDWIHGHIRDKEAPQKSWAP

[8] = molecular target: T1, Coagulation factor VII/tissue factor; experiment: Inhibition of recombinant human factor-7a/TF using S2288 as substrate measured after 60 mins at 25 degC; assay type: protein-complex assay; outline: as §1
[9] = Oral bioavailability in rat; assay type: ADME, organism-based; settings: in vivo

T1 sequence (P08709 61-212 limits assumed): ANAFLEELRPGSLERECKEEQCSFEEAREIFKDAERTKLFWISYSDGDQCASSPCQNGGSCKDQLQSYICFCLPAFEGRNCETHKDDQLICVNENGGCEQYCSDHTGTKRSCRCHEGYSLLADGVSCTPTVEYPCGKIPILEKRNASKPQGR
T1 sequence (P08709 213-466 limits assumed): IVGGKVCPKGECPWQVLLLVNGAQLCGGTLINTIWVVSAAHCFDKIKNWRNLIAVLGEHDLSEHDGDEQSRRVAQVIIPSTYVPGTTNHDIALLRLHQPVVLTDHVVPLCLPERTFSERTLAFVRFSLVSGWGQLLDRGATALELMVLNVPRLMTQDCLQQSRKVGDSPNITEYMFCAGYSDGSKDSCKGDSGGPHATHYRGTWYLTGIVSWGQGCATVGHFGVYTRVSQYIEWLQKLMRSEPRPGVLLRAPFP
T1 sequence (P13726 33-295 partner limits assumed): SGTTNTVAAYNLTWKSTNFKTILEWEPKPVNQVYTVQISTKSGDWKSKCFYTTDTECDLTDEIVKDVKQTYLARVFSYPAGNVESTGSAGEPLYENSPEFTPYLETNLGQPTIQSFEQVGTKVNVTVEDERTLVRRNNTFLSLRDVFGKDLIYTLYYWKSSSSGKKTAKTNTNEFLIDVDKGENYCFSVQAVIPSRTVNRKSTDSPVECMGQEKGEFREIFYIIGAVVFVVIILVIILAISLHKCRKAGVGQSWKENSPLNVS

Ki [1]	half-life [4]	half-life [5]	Ki [8]	SMILES	2PT [6]	also measured
18 nM	14 min	16 min	–	COc1ccc2cc1CCC(=O)Nc1ccc(S(=O)(=O)C3CC3)c(c1)CN(C)C(=O)[C@@H]2Nc1ccc2c(N)ncc(F)c2c1	11 µM	Papp [2]: 54 ×10⁻⁶ cm/s; Papp [3]: 35 ×10⁻⁶ cm/s
27 nM	32 min	64 min	–	CN1Cc2cc(ccc2S(=O)(=O)C2CC2)NC(=O)CCc2cc(ccc2OCC(F)F)[C@@H](Nc2ccc3c(N)ncc(F)c3c2)C1=O	15 µM	Ki (Kallikrein-1): 140 nM; Papp [3]: 8.8 ×10⁻⁶ cm/s; Ki [7]: 1200 nM
0.24 nM	31 min	39 min	–	C[C@@H]1CC(=O)Nc2ccc(S(=O)(=O)C3CC3)c(c2)CN(C)C(=O)[C@H](Nc2ccc3c(N)ncc(F)c3c2)c2ccc(OCC(F)F)c1c2	3.5 µM	Ki (Kallikrein-1): 9.4 nM; Ki [7]: 39 nM
210 nM	–	–	–	CN1Cc2cc(ccc2S(=O)(=O)C2CC2)NC(=O)CCc2cc(ccc2F)[C@@H](Nc2ccc3c(N)ncc(F)c3c2)C1=O	26 µM	–
26 nM	23 min	23 min	–	CN1Cc2cc(ccc2S(=O)(=O)C2CC2)NC(=O)CCc2cc(ccc2OCC2CC2)[C@@H](Nc2ccc3c(N)ncc(F)c3c2)C1=O	29 µM	–
77 nM	26 min	5 min	–	CN1Cc2cc(ccc2S(=O)(=O)C2CC2)NC(=O)CCc2cc(ccc2C2CC2)[C@@H](Nc2ccc3c(N)ncc(F)c3c2)C1=O	26 µM	–
260 nM	13 min	33 min	–	CN1Cc2cc(ccc2S(=O)(=O)C2CC2)NC(=O)CCc2cccc(c2)[C@@H](Nc2ccc3c(N)ncc(F)c3c2)C1=O	10 µM	Papp [2]: 12 ×10⁻⁶ cm/s; Papp [3]: 6.7 ×10⁻⁶ cm/s; bioavailability [9]: 3.7%
67 nM	14 min	74 min	–	C[C@H]1CC(=O)Nc2ccc(S(=O)(=O)C3CC3)c(c2)CN(C)C(=O)[C@H](Nc2ccc3c(N)ncc(F)c3c2)c2ccc(OCC(F)F)c1c2	23 µM	Ki (Kallikrein-1): 23 nM; Ki [7]: 5700 nM
92 nM	–	–	–	CN1Cc2cc(ccc2S(=O)(=O)C2CC2)NC(=O)CCc2cc(ccc2O)[C@@H](Nc2ccc3c(N)ncc(F)c3c2)C1=O	14 µM	–

Second part, the molecule before the results:

SMILES	Ki [1]	half-life [4]	half-life [5]	Ki [8]	2PT [6]	also measured
CN1Cc2cc(ccc2S(=O)(=O)C2CC2)NC(=O)CCc2cccc(c2)[C@@H](Nc2ccc3c(N)nccc3c2)C1=O	58 nM	–	–	< 5 nM	–	–
COc1c(F)cc2cc1CCC(=O)Nc1ccc(S(=O)(=O)C3CC3)c(c1)CN(C)C(=O)[C@@H]2Nc1ccc2c(N)ncc(F)c2c1	410 nM	14 min	8 min	–	41 µM	–
CN1CCc2cccc(c2)[C@@H](Nc2ccc3c(N)nccc3c2)C(=O)N(C)Cc2cc(ccc2S(=O)(=O)C2CC2)NC1=O	6.3 nM	–	–	–	–	–
COc1cc2cc(c1)[C@@H](Nc1ccc3c(N)ncc(F)c3c1)C(=O)N(C)Cc1cc(ccc1S(=O)(=O)C1CC1)NC(=O)CC2	290 nM	15 min	46 min	–	14 µM	Papp [2]: 29 ×10⁻⁶ cm/s; Papp [3]: 1.5 ×10⁻⁶ cm/s
CN1Cc2cc(ccc2S(=O)(=O)C2CC2)NC(=O)NCCc2cccc(c2)[C@@H](Nc2ccc3c(N)ncc(F)c3c2)C1=O	–	–	–	17 nM	–	–
CN1CCc2cccc(c2)[C@@H](Nc2ccc3c(N)ncc(F)c3c2)C(=O)N(C)Cc2cc(ccc2S(=O)(=O)C2CC2)NC1=O	200 nM	5 min	6 min	14 nM	–	Papp [2]: 22 ×10⁻⁶ cm/s; F ([9]; BLD = below limit of detection): Bld
CN1Cc2cc(ccc2S(=O)(=O)C2CC2)NC(=O)OCc2cccc(c2)[C@@H](Nc2ccc3c(N)nccc3c2)C1=O	–	–	–	260 nM	–	–
COc1ccc2cc1[C@@H](C)CN(C)C(=O)Nc1ccc(S(=O)(=O)C3CC3)c(c1)CN(C)C(=O)[C@@H]2Nc1ccc2c(N)ncc(F)c2c1	3.8 nM	4 min	4 min	< 5 nM	–	–
CN1Cc2cc(ccc2S(=O)(=O)C2CC2)NC(=O)N(Cc2ccccc2)CCc2cccc(c2)[C@@H](Nc2ccc3c(N)ncc(F)c3c2)C1=O	–	–	–	80 nM	–	–
COc1ccc2cc1[C@H](C)CN(C)C(=O)Nc1ccc(S(=O)(=O)C3CC3)c(c1)CN(C)C(=O)C2Nc1ccc2c(N)nccc2c1 (mixture of isomers)	–	6 min	6 min	47 nM	–	–
CN1Cc2cc(ccc2S(=O)(=O)C2CC2)NC(=O)N(CC2CCC2)CCc2cccc(c2)C(Nc2ccc3c(N)ncc(F)c3c2)C1=O (racemic)	–	–	–	150 nM	–	–
CN1Cc2cc(ccc2S(=O)(=O)C2CC2)NC(=O)N(CC2CC2)CCc2cccc(c2)C(Nc2ccc3c(N)ncc(F)c3c2)C1=O (racemic)	–	5 min	12 min	59 nM	–	–
